STAT3 activator = STAT3 signaling activation; activation (% of control), % at 5.6 µM; 0.91% of 190,000 active; U3A cells, IL-6 STAT3-luciferase reporter, luminescence; 100% = signal with IL-6 EC80 alone; AID 871;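 active = activation above the screen-wide mean of compound activation plus 3 SD, cut at about 130% in these data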;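 also: 0% = background luminescence of wells with medium and substrate only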
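System – human U3A cells carrying STAT3-luciferase construct · Probe or stimulus – Interleukin-6, 33 ng/mL · Schedule – compound 1 h, then IL-6 6 h at 37 °C · Signal – luminescence from STAT3-driven luciferase reporter · Evaluation – percent of IL-6-only median luminescence · Benchmarks – IL-6-only high control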
STAT3 inh = reduces IL-6 driven STAT3 reporter signal; U3A cells, IL-6 STAT3-luciferase reporter, luminescence; host cell line lacks STAT1; inhibition, % at 5.5 µM; 0.89% of 190,000 active; AID 862;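 active = inhibition above the mean inhibition across all screened compounds plus 3 SD, cut at about 44% in these data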;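 also: 0% = DMSO only wells and 100% = 100 µM nifuroxazide control wells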
PPC-1+TRAIL kill = compounds killing PPC-1 cancer cells with TRAIL present (potentiator screen, no TRAIL-free arm) | 0.41% of 220,000 active | cell killing (% activity), % at 4 µM or 5 µM | PPC-1 cells + TRAIL, ATPLite viability luminescence | AID 1443;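 active = cell killing above 50% in the first pass at 4 µM, then a duplicate retest at 5 µM averaging 50% or more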;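 also: plate controls were cells with TRAIL plus DMSO for no effect and medium-only wells lacking cells for full effect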
STAT1 blocker = inhibitors of IFN-gamma induced STAT1 signaling; NIH 3T3 STAT1-luciferase reporter, luminescence; inhibition, % at 5.5 µM; 0.35% of 200,000 active;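 active = inhibition above a set limit, the mean inhibition across all tested compounds plus 3 SD, cut at about 34% in these data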;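 also: 0% = IFN-gamma with DMSO and 100% = IFN-gamma with 300 µM nifuroxazide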
TRAIL sens C8 = sensitizes caspase-8 expressing cells to TRAIL | 1% of 360,000 active | inhibition (viability loss, TRAIL sensitization), % at 10 µM | AID 624354 | NB7+C8 cells + TRAIL, ATPlite viability luminescence;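 active = compounds causing at least 50% loss of cell viability in the single-dose screen, relative to plate controls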
Active calls of the source: *; . = not tested or not shown. Shown are actives, neighbours in structure and some others; about 1.8% of the full set was active somewhere.

SMILES	STAT3 activator	STAT3 inh	PPC-1+TRAIL kill	STAT1 blocker	TRAIL sens C8
COc1ccc(-c2cn3ccc4ccccc4c3n2)cc1	127	-32	38	-21	46
CCc1ccc(S(=O)(=O)/N=C2\C=C(Nc3cccc(C(=O)O)c3)C(=O)c3ccccc32)cc1	.	.	.	.	17
CCc1nnc(NC(=O)CSc2ccc(-c3nc4ccc(C)cc4[nH]3)cn2)s1	100	0	24	-16	54*
C=C1C(=O)CC2=C1[C@](Cc1ccc(F)cc1)(C(=O)OC)N(C(=O)c1ccccc1)C2	.	.	.	.	7
CC(Sc1nnc(Cc2ccccc2)o1)C(=O)NC1(C#N)CCCCC1 (stereo not given)	.	.	.	.	-12
CC(C)(C)c1csc(NC(=O)Nc2ccccc2)n1	103	5	25	-40	54*
Nc1ccc(Oc2cccc(Oc3ccc(N)cc3)c2)cc1	60	51*	22	39*	5
COc1cccc(-c2nc(N3CCC(C)CC3)c3ccccc3n2)c1O	122	-21	12	3	-6
COc1ccccc1NC(CC(=O)c1ccccc1)C(=O)OCC(=O)c1ccc(Br)cc1 (stereo not given)	70	35	14	-56	63*
C/C(=N\NC(=O)c1cc(-c2cccc(OC(C)C)c2)nc2ccccc12)c1cccnc1	.	.	.	.	37
O=[N+]([O-])c1ccc(S(=O)(=O)Nc2cccc(-c3ccc(N4CCOCC4)nn3)c2)cc1	.	.	.	.	51*
O=C(NC1CCCN(Cc2ccc(Cl)cc2)C1)c1c(F)ccc(F)c1F (stereo not given)	.	.	.	.	8
CN(C(=O)c1ccc(NC(=O)Cc2cccc(NC(=O)C3CCCN(S(=O)(=O)c4cccc([N+](=O)[O-])c4)C3)c2)cc1)C1CC1 (stereo not given)	.	.	.	.	54*
CC(C)(C)OC(=O)CNC(=O)c1[nH]cnc1C(=O)Nc1ccc(CNC(=O)OC(C)(C)C)cc1	.	.	21	.	40
Cc1cccc(NCc2nc3ccccc3n2C)c1	111	-7	22	-25	-9
CC1CC(=O)c2c(cc3c(-c4c(O)cc(O)c5c(O)c6c(cc45)OC(C)CC6=O)c(O)cc(O)c3c2O)O1 (stereo not given)	.	.	14	7	88*
Clc1ccc(-n2cnc3c(Cl)ncnc32)cc1Cl	.	.	.	.	74*
O=C(O)c1cc(OCc2ccccc2)cc(OCc2ccccc2)c1	.	.	.	.	-4
CCCCN(CC)S(=O)(=O)c1ccc(C(=O)N=c2sc3cc(NC(C)=O)ccc3n2C)cc1	104	2	9	-6	61*
CC(C)(C)c1ccc(O)c(/C=N\O)c1	114	-16	-23	-6	72*
COC(=O)c1c(-c2ccccc2)csc1NC1=NS(=O)(=O)c2ccccc21	122	-26	40	-40	73*
CCOc1cc(C(=O)O/N=C(\N)c2ccccn2)cc(OCC)c1OCC	.	.	.	.	61*
Nc1nc(=S)c2ncn(C3OC(CO)C(O)C3O)c2[nH]1 (stereo not given)	.	.	-22	.	56*
Cc1ccc(-n2ncc3c2CC(C)(C)CC3NC(=O)c2ccncc2)cc1 (stereo not given)	.	.	.	.	-3
COCC(=O)N[C@H]1CC[C@@H](CC(=O)OC)O[C@@H]1CO	.	.	.	.	5
SMILES	STAT3 activator	STAT3 inh	PPC-1+TRAIL kill	STAT1 blocker	TRAIL sens C8
COc1ccc(NC(=O)Cn2cc(C(C)=O)c3ccccc32)cc1	.	.	.	.	0
CCOC(=O)c1sc(NC(=O)CSc2nc3cccnc3n2C)nc1C	.	.	.	.	-4
Cc1ccc2nc(-c3ccc(SCC(=O)O)nc3)[nH]c2c1	93	10	30	5	48
O=C(Nc1cccc(C(=O)O)c1)Nc1ccccc1Cl	29	89*	13	79*	21
Cc1c(Cc2ccccc2)c(=O)oc2cc(OCC(=O)NCc3ccccn3)ccc12	.	.	.	.	1
C#CCSc1nnc(-c2cc3c(C(F)(F)F)nn(C)c3s2)n1C	89	18	-6	0	89*
COc1ccc(/C(N)=N/OC(=O)c2cccc([N+](=O)[O-])c2C)cc1	134*	-31	13	-12	65*
CCOC(=O)C1CCCN(C(=O)COc2ccc(S(=O)(=O)N3CCOCC3)cc2)C1 (stereo not given)	.	.	.	.	0
Oc1ccc(C=Nc2ccc3ncccc3c2)c(O)c1	115	-12	17	-5	.
O=C(Nc1nc2ccccc2[nH]1)C12CC3CC(CC(C3)C1)C2	100	6	7	-35	70*
N#CC(=C1N=c2ccccc2=N1)c1c(O)[nH]c2ccccc12	119	-15	12	-12	.
Cc1ccc(C2=NNC(c3cccc(F)c3)S2)cc1 (stereo not given)	35	78*	.	48*	66*
CC(OC(=O)c1cc(O)c2ccccc2c1O)C(=O)Nc1ccc(C(N)=O)cc1 (stereo not given)	.	.	.	.	57*
Cc1ccc(C(=O)NCC(=O)Nc2ncccc2C)s1	.	.	.	.	-11
CC(C)(C)OC(=O)NCc1ccc(NC(=O)c2nc[nH]c2C(=O)NCCNC(=O)c2[nH]cnc2C(=O)Nc2ccc(CNC(=O)OC(C)(C)C)cc2)cc1	.	.	.	.	88*
O=C(NCC(=O)N1CCOCC1)c1ccccc1	.	.	.	.	2
CC(=O)OCC(=O)Nc1ccc([N+](=O)[O-])cc1Cl	101	4	13	-4	-11
Cc1ccc2c(c1)N(CC(=O)NCCCN1CCN(C)CC1)C(=O)CO2	.	.	.	.	10
O=[N+]([O-])c1c(O)c(Cl)cc(Cl)c1Cl (tested in a mixture with another compound)	.	.	.	.	-7
NC(=O)C1CCN(c2nc(-c3ccccc3)nc3ccccc23)CC1	100	4	12	8	-4
CN(C)c1ccc(N=Nc2ccccc2Br)cc1	.	.	.	.	55*
CCCOc1ccc(-c2nc(N3CCN(C)CC3)c3ccccc3n2)cc1	.	.	.	.	66*
Cc1nc2ccccn2c1-c1csc(Nc2cccc(O)c2)n1	77	31	.	13	12
O=C(CC(Nc1ccccc1Cl)C(=O)OCC(=O)c1cccs1)c1ccccc1 (stereo not given)	92	16	22	-26	14
O=C(NC(=S)Nc1ccccn1)c1ccccc1	.	.	42	.	69*
SMILES	STAT3 activator	STAT3 inh	PPC-1+TRAIL kill	STAT1 blocker	TRAIL sens C8
COc1ccccc1C(=O)NNC(=O)c1nn(Cc2ccccc2)c(=O)c2ccccc12	135*	-38	1	9	16
NC(=O)c1ccc(NC(=S)NCc2ccco2)cc1	106	-5	-3	-1	2
Cn1cc(S(=O)(=O)CC(=O)N2CCCc3ccccc32)c2ccccc21	109	-6	37	4	65*
O=C1Cc2c(-c3ccccc3)cc(-c3cccc(Cl)c3)nc2-c2ccccc2N1	.	.	.	.	64*
CC(C(=O)Nc1ccc(S(=O)(=O)N2CCCC2)cc1)N1CCCC(C(N)=O)C1 (stereo not given)	.	.	.	.	14
C=CCNc1nc(-c2sc(NC(=O)CC)nc2C)cs1	135*	-37	14	-28	0
Fc1ccc(Nc2nc(-c3cccnc3)cs2)cc1	157*	-64	.	-42	6
COc1ccc(OCC(=O)N/N=C(\C)c2cc3ccccc3o2)cc1	94	6	40	-5	64*
CC(=O)N1c2ccc(S(=O)(=O)N3CCC(C(=O)N4CCCC(C)C4)CC3)cc2CC1C (stereo not given)	.	.	.	.	14
COCC(C)NC(=O)CSc1nc2cc(S(=O)(=O)N3CCCCC3)ccc2o1 (stereo not given)	.	.	.	.	-3
CCc1ccc(S(=O)(=O)/N=C2/C=C(Sc3ncn[nH]3)C(=O)c3ccccc32)cc1	139*	-50	36	5	25
CCCCn1c(CCC)nc([N+](=O)[O-])c1Sc1ccc(Cl)cn1	95	9	8	34*	7
C(=NN1CCCCCC1)c1ccc2ccccc2n1	.	.	.	.	90*
